SR-BI uptake up: SR-BI HDL lipid transfer activation; 320,000 compounds, 0.096% hits; CHO ldlA[mSR-BI] cells, DiI-HDL uptake fluorescence, 3 h; 100 = double the neutral-control signal; activation, % at 12.5 µM;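 active = mean replicate activation of at least 60% and every replicate at or above 60%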
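Material: SR-BI-overexpressing, LDLR-lacking CHO cells; schedule: compound exposure 3 h, 37 °C; reagent: DiI-labelled HDL at 10 µg/mL final; technique: bottom-read fluorescence, 550/595 nm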
dFosB act: activators of mouse delta FosB homodimer. P13346. purified delta FosB, TAMRA-CDK5 oligo fluorescence polarization; percent of positive-control signal above neutral wells. activation, % at 25 µM. 340,000 compounds, 0.99% hits. AID 493131;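 active = mean activation above about 17%, with every replicate also reaching it, limit read from the data, passing the limit was not always enough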
NSD2 HMT inh: NSD2 (human) methyltransferase inhibition. O96028. NSD2 peptide methylation, AlphaScreen, 120 min. inhibition, % at 12.5 µM. 310,000 compounds, 0.54% hits
SR-BI DiI inh: mouse SR-BI HDL lipid transfer inhibition; Q61009; ldlA[mSR-BI] CHO cells, DiI-HDL uptake fluorescence, 3 h; inhibition, % at 12.5 µM; 320,000 compounds, 0.96% hits;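 active = mean replicate inhibition of at least 70% and a set share of replicates each scoring 70 or more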
CDK5 inh: inhibitors of human CDK5/p35 kinase | Q00535+Q15078 | AID 488839 | Recombinant CDK5/p35, ADP-Glo luminescence, 60 min | 330,000 compounds, 0.01% hits | inhibition, % at 10 µM;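 active = highest replicate inhibition of at least 50% and at least 75% of replicates reaching 50%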
Dyrk1A ADPGlo: Dyrk1A (rat) kinase inhibition. Q63470. ADP-Glo luminescence, NFATc1 peptide. inhibition, % at 12.5 µM. 310,000 compounds, 0.43% hits
A number is an active result; - = inactive; . = not tested or not shown. Most compounds without a hit are left out; they make up all but 2.5% or so of the library. Rule as the data show it, unless noted: active = inhibition above about 50%; inactive = the rest.

SMILES	SR-BI uptake up	dFosB act	NSD2 HMT inh	SR-BI DiI inh	CDK5 inh	Dyrk1A ADPGlo
COc1cccc(C(=O)Nc2ccc(NC(=O)c3ccco3)nc2)c1	-	-	-	-	-	-
Cc1ccc(NC(=O)c2cc3ccccc3o2)cc1S(=O)(=O)N(C)C	-	-	-	-	-	-
O=C(Nc1ccc(Cl)cc1)c1cc(Br)ccc1OCC(=O)N1CCOCC1	-	-	-	82	-	-
CC(C)OCCCn1c(SC(C)C(=O)NC2CC2)nc2ccccc2c1=O (centres undefined)	-	-	-	-	-	-
CCOC(=O)c1c(C)[nH]c(C(=O)OCC(=O)Nc2ccc(OC)c(Cl)c2)c1C	-	140	-	-	-	-
N#C/C(=C/C1=C(N2CCOCC2)C(=C/c2ccc(Cl)cc2Cl)/CC1)C(=O)Nc1ccccc1F	-	-	-	74	-	-
COC(=O)c1ccc(NC(=O)c2cccc(NC(=O)c3ccccc3)c2)cc1	-	-	-	73	-	-
CCCCCCCNC(=O)C1(CC2CC(c3ccc(Cl)cc3)=NO2)CCNCC1 (centres undefined)	-	-	.	-	-	-
C[C@H](CO)N1C[C@H](C)[C@@H](CN(C)C(=O)Nc2ccc(C(F)(F)F)cc2)Oc2ccc(NC(=O)Nc3ccc(C(F)(F)F)cc3)cc2C1=O	-	-	.	-	-	-
O=C(COC(=O)Cc1ccc(Cl)c(Cl)c1)Nc1ccc2[nH]c(=O)[nH]c2c1	-	-	-	-	-	-
Fc1ccccc1-c1ccc(/C=N/Nc2nc3ccccc3[nH]2)o1	-	22	-	-	-	-
COc1ccc(CCNC(=O)c2ccc3c(c2)N(Cc2ccccc2)CCS3)cc1OC	-	-	-	-	.	.
CC(C)OC(=O)C(C)(C)Oc1ccc(C(=O)c2ccc(Cl)cc2)cc1	-	-	.	92.9	-	-
COc1ccc(-c2cc(C(=O)Nc3c(C)nn(Cc4ccccc4)c3C)no2)cc1	-	-	-	76	-	-
CCOC(=O)c1ccccc1NC(=O)Cn1c(-c2nonc2N)nc2ccccc21	-	-	-	-	-	-
O=C(CSc1ccc(-c2cccnc2)nn1)Nc1ccccc1F	-	-	-	-	-	-
COc1ccc(N2C(=O)/C(=C/c3ccc([N+](=O)[O-])cc3)C=C2c2ccccc2)cc1	-	-	-	96	-	-
COC(=O)c1ccc2c(c1)C(C)(C)C(/C=C/c1ccc(OC)c(OC)c1OC)=[N+]2C	-	18	-	105	-	-
COc1ccc(-n2c(SCC(=O)NNC(=S)Nc3ccc(C)cc3)nnc2-c2ccccc2)cc1	.	.	-	.	.	.
CC1=C(C)/C(=N\OS(=O)(=O)c2ccccc2)C=CC1=O	-	-	.	87	-	-
CCOc1ccccc1N(CC(=O)Nc1c(C)n(C)n(-c2ccccc2)c1=O)S(=O)(=O)c1ccccc1	71	-	-	-	-	-
COc1ccc(NC(=O)C(=O)NCCN2CCN(C(=O)c3ccc(C(C)(C)C)cc3)CC2)cc1	-	-	.	77	-	-
Cc1ccc2c(C)c(C(=O)NCc3ccc(S(N)(=O)=O)cc3)oc2c1C	-	-	-	-	-	-
COc1ccccc1NC(=O)c1cccc(N2C(=O)C3C4C=CC(C4)C3C2=O)c1 (centres undefined)	-	-	-	-	-	-
O=C(/C=C/c1ccccc1)NCC(=O)N/N=C/c1ccco1	-	-	-	-	-	-
SMILES	SR-BI uptake up	dFosB act	NSD2 HMT inh	SR-BI DiI inh	CDK5 inh	Dyrk1A ADPGlo
CC(C)Oc1cccc(-c2n[nH]c(=S)n2N=Cc2ccc(OCc3ccccc3)cc2)c1	.	.	-	.	.	.
O=c1cc(CN2CCN(c3ccc(F)cc3)CC2)c2cc3c(cc2o1)CCCC3	-	-	-	70.9	-	-
COc1ccc(-c2csc(C3=C(O)CN(Cc4ccc(Cl)cc4)C3=N)n2)cc1OC	-	-	-	87.1	-	-
Cc1cccc(NC(=O)NCCCN2CCN(c3ccc(F)cc3)CC2)c1	.	.	-	.	.	.
O=C(NC(=S)Nc1cccc(NC(=S)NC(=O)c2ccccc2)c1)c1ccccc1	-	-	-	72	-	-
OC(c1ccc(F)c(F)c1)c1ncc(-c2ccccc2F)[nH]1 (centres undefined)	.	.	-	.	.	.
C=CCCC(=O)Nc1nc(C)c(-c2csc(Nc3cc(Cl)ccc3OC)n2)s1	-	-	.	86.9	-	-
Cn1c(=O)c2cc(S(=O)(=O)N3CCN(CCO)CC3)ccc2n(C)c1=O	.	.	-	.	.	.
COc1ccc(C2=NOC(Cn3nc(C(=O)NCc4ccccc4OC)cc3-c3ccccc3)C2)cc1 (centres undefined)	-	-	.	-	-	-
COc1cccc(Cn2nnc(C(=O)Nc3ccc(C)cc3)c2N)c1	-	16.5	.	-	-	-
O=S(=O)(Nc1nc2ccccc2nc1Nc1ccc(N2CCOCC2)cc1)c1cc(Cl)ccc1Cl	-	-	-	73	-	-
Cc1c(C(=O)c2ccc(Cl)c(Cl)c2)cnc2cc3c(cc12)OCO3	68.6	-	-	-	-	-
CCOc1ccc(NC(=O)c2cccc(S(=O)(=O)NCc3cccnc3)c2)cc1	.	.	-	.	.	.
COc1ccc(OC)c2[nH]c(=O)c(CCNC(=O)c3cc4ccccc4oc3=O)cc12	.	.	-	.	.	.
C=CCC1S/C(=N/N=C/c2cccs2)NC1=O (centres undefined)	-	-	-	-	-	-
CC(C)Oc1ccc(C2CC(=O)NC2=O)cc1 (centres undefined)	.	-	-	.	-	-
Cc1cccc(C(=O)NNC(=O)C23CC4CC(CC(C4)C2)C3)c1O	-	-	-	100	-	-
CN(C(=O)CSc1ccc(S(=O)(=O)N2CCCCC2)cn1)c1ccccc1	-	-	-	-	-	.
CCCCN1CC(O)=C(c2nc(-c3ccc(Cl)cc3)cs2)C1=N	-	-	-	-	-	-
CC(C)N(C(=O)Nc1ccc2nsnc2c1)C(C)C	.	.	104	.	.	.
CCOc1ccc2c(c1)c(C(C)=O)c(C)n2-c1ccccc1	-	-	-	74	-	-
COc1ccc(OC)c(NC(=O)/C=C/c2ccccc2[N+](=O)[O-])c1	-	-	-	86.0	-	-
Cc1cc(C)nc(NC(=O)c2cccs2)c1	-	-	-	-	-	.
CCOC(=O)C1=C(COC(=O)/C=C/c2ccc(Cl)cc2)NC(=O)NC1C (centres undefined)	-	-	-	-	-	-
Cc1cc2[nH]c(=O)c(=O)[nH]c2cc1S(=O)(=O)NC1CCCCC1C (centres undefined)	-	-	.	-	-	57
COc1ccccc1CNc1nc(Nc2ccccc2-n2cccn2)c2sccc2n1	.	.	-	.	.	.
CCNC(=O)C1(C)CCN(C(=O)c2cc(OC)c(OC)c(OC)c2)C1 (centres undefined)	.	.	-	.	.	.

Assay outcomes (PubChem)
